From ChEMBL document CHEMBL4038284, “Synthesis of novel quinoline-based 4,5-dihydro-1H-pyrazoles as potential anticancer, antifungal, antibacterial and antiprotozoal agents” (Eur J Med Chem, 2017)

Assays:
Assay type in all cases: functional
CCRF-CEM = assay: Growth inhibition of human CCRF-CEM cells incubated for 48 hrs by sulforhodamine B assay
Outline: (§1)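 NCI 60-line screen. Cells in RPMI-1640 with 5% FBS and 2 mM L-glutamine, preincubated 24 h, then time-zero plates TCA-fixed. Compounds from DMSO stocks given at five final concentrations (100, 10, 1.0, 0.1, 0.01 µM) for 48 h at 37 °C, 5% CO2. Cells fixed with 10% TCA, SRB-stained, read at 515 nm. GI50 is the concentration giving 50% lower net protein increase versus control.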

HL-60(TB) = assay: Growth inhibition of human HL-60(TB) cells incubated for 48 hrs by sulforhodamine B assay; conditions: HL-60, 48 h; outline: as §1
MOLT-4 = assay: Growth inhibition of human MOLT4 cells incubated for 48 hrs by sulforhodamine B assay; conditions: MOLT-4, 48 h; outline: as §1
RPMI-8226 = assay: Growth inhibition of human RPMI8226 cells incubated for 48 hrs by sulforhodamine B assay; conditions: RPMI-8226, 48 h; outline: as §1
SR = assay: Growth inhibition of human SR cells incubated for 48 hrs by sulforhodamine B assay; outline: as §1
HOP-62 = assay: Growth inhibition of human HOP62 cells incubated for 48 hrs by sulforhodamine B assay; conditions: HOP-62, 48 h
Outline: (§2)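 NCI five-dose SRB assay (100, 10, 1.0, 0.1, 0.01 µM) with 48 h exposure in RPMI-1640 with 5% FBS and 2 mM L-glutamine. Cells fixed with TCA and stained with SRB, read at 515 nm. GI50 is the concentration where [(Ti−Tz)/(C−Tz)]×100 = 50.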

NCI-H226 = assay: Growth inhibition of human NCI-H226 cells incubated for 48 hrs by sulforhodamine B assay; conditions: NCI-H226, 48 h; outline: as §1
COLO 205 = assay: Growth inhibition of human COLO205 cells incubated for 48 hrs by sulforhodamine B assay; conditions: COLO 205, 48 h; outline: as §2
HCC 2998 = assay: Growth inhibition of human HCC2998 cells incubated for 48 hrs by sulforhodamine B assay; conditions: HCC 2998, 48 h; outline: as §1
HCT-15 = assay: Growth inhibition of human HCT15 cells incubated for 48 hrs by sulforhodamine B assay; conditions: HCT-15, 48 h; outline: as §1
HT-29 = assay: Growth inhibition of human HT-29 cells incubated for 48 hrs by sulforhodamine B assay; conditions: HT-29, 48 h
Outline: (§3)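 Five-dose NCI SRB assay at 100, 10, 1.0, 0.1 and 0.01 μM for 48 h at 37 °C, 5% CO2. Medium was RPMI-1640 with 5% FBS and 2 mM glutamine. Time-zero plates were TCA-fixed at compound addition, A515 read after SRB staining. GI50 was solved from [(Ti−Tz)/(C−Tz)]×100 = 50. Values beyond the tested range are given as > or <.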

SF-539 = assay: Growth inhibition of human SF539 cells incubated for 48 hrs by sulforhodamine B assay; conditions: SF-539, 48 h
Outline: (§4)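 NCI-60 panel cells grown in RPMI-1640 with 5% FBS and 2 mM L-glutamine, preincubated 24 h at 37 °C/5% CO2. Time-zero plates were TCA-fixed at compound addition. DMSO stocks were diluted in medium and tested at five final concentrations (100, 10, 1.0, 0.1, 0.01 µM) for 48 h. Cells were TCA-fixed, stained with SRB and read at 515 nm. GI50 = 50% lower net protein increase versus control.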

SNB-19 = assay: Growth inhibition of human SNB19 cells incubated for 48 hrs by sulforhodamine B assay; conditions: SNB-19, 48 h; outline: as §4
SNB-75 = assay: Growth inhibition of human SNB75 cells incubated for 48 hrs by sulforhodamine B assay; conditions: SNB-75, 48 h; outline: as §1
LOX IMVI = assay: Growth inhibition of human LOXIMVI cells incubated for 48 hrs by sulforhodamine B assay; outline: as §3
M14 = assay: Growth inhibition of human M14 cells incubated for 48 hrs by sulforhodamine B assay; conditions: M14, 48 h; outline: as §3
MDA-MB-435 = assay: Growth inhibition of human MDA-MB-435 cells incubated for 48 hrs by sulforhodamine B assay; conditions: MDA-MB-435, 48 h; outline: as §3
SK-MEL-28 = assay: Growth inhibition of human SK-MEL-28 cells incubated for 48 hrs by sulforhodamine B assay; conditions: SK-MEL-28, 48 h; outline: as §4
UACC-62 = assay: Growth inhibition of human UACC62 cells incubated for 48 hrs by sulforhodamine B assay; conditions: UACC-62, 48 h; outline: as §1
IGROV-1 = assay: Growth inhibition of human IGROV1 cells incubated for 48 hrs by sulforhodamine B assay; conditions: IGROV-1, 48 h; outline: as §1
OVCAR-3 = assay: Growth inhibition of human OVCAR3 cells incubated for 48 hrs by sulforhodamine B assay; conditions: OVCAR-3, 48 h; outline: as §3
OVCAR-4 = assay: Growth inhibition of human OVCAR4 cells incubated for 48 hrs by sulforhodamine B assay; conditions: OVCAR-4, 48 h; outline: as §3
OVCAR-8 = assay: Growth inhibition of human OVCAR8 cells incubated for 48 hrs by sulforhodamine B assay; conditions: OVCAR-8, 48 h; outline: as §3
786-0 = assay: Growth inhibition of human 786-0 cells incubated for 48 hrs by sulforhodamine B assay; conditions: 786-0, 48 h; outline: as §2
ACHN = assay: Growth inhibition of human ACHN cells incubated for 48 hrs by sulforhodamine B assay; outline: as §1
RXF 393 = assay: Growth inhibition of human RXF393 cells incubated for 48 hrs by sulforhodamine B assay; conditions: RXF 393, 48 h; outline: as §3
SN12C = assay: Growth inhibition of human SN12C cells incubated for 48 hrs by sulforhodamine B assay; outline: as §4
TK-10 = assay: Growth inhibition of human TK10 cells incubated for 48 hrs by sulforhodamine B assay; conditions: TK-10, 48 h; outline: as §1
MDA-MB-231 = assay: Growth inhibition of human MDA-MB-231 cells incubated for 48 hrs by sulforhodamine B assay; conditions: MDA-MB-231, 48 h; outline: as §3
MDA-MB-468 = assay: Growth inhibition of human MDA-MB-468 cells incubated for 48 hrs by sulforhodamine B assay; conditions: MDA-MB-468, 48 h; outline: as §3
[1] = read-out: LC50 (the source's name)

## COc1ccc(C2=NN(C=O)C(c3cccc(Nc4ccnc5cc(Cl)ccc45)c3)C2)cc1 (stereo not given)
CCRF-CEM
  GI50: 2.14 µM
CCRF-CEM; [1]
  CC50: > 100 µM
HL-60(TB)
  GI50: 2.03 µM
HL-60(TB); [1]
  CC50: 33.6 µM
MOLT-4
  GI50: 2.37 µM
MOLT-4; [1]
  CC50: > 100 µM
RPMI-8226
  GI50: 1.36 µM
RPMI-8226; [1]
  CC50: > 100 µM
SR
  GI50: 0.58 µM
SR; [1]
  CC50: > 100 µM
HOP-62
  GI50: 2.11 µM
HOP-62; [1]
  CC50: 67.7 µM
NCI-H226
  GI50: 3.13 µM
NCI-H226; [1]
  CC50: > 100 µM
COLO 205
  GI50: 2.4 µM
COLO 205; [1]
  CC50: 60.6 µM
HCC 2998
  GI50: 11.7 µM
HCC 2998; [1]
  CC50: > 100 µM
HCT-15
  GI50: 2.13 µM
HCT-15; [1]
  CC50: > 100 µM
HT-29
  GI50: 1.65 µM
  LC50: 67.4 µM
SF-539
  GI50: 2.34 µM
SF-539; [1]
  CC50: 39.7 µM
SNB-19
  GI50: 5.11 µM
SNB-19; [1]
  CC50: > 100 µM
SNB-75
  GI50: 2.56 µM
SNB-75; [1]
  CC50: > 100 µM
LOX IMVI
  GI50: 2.52 µM
LOX IMVI; [1]
  CC50: 39 µM
M14
  GI50: 2.34 µM
M14; [1]
  CC50: 67.5 µM
MDA-MB-435
  GI50: 0.37 µM
MDA-MB-435; [1]
  CC50: > 100 µM
SK-MEL-28
  GI50: 8.12 µM
SK-MEL-28; [1]
  CC50: 67.1 µM
UACC-62
  GI50: 2.41 µM
UACC-62; [1]
  CC50: 68.1 µM
IGROV-1
  GI50: 3.71 µM
IGROV-1; [1]
  CC50: > 100 µM
OVCAR-3
  GI50: 1.97 µM
OVCAR-3; [1]
  CC50: 63.7 µM
OVCAR-4
  GI50: 1.54 µM
OVCAR-4; [1]
  CC50: > 100 µM
OVCAR-8
  GI50: 3.29 µM
  LC50 (concentration causing 50% net cell kill): > 100 µM
786-0
  GI50: 3.43 µM
  LC50: 79.8 µM
ACHN
  GI50: 4.59 µM
ACHN; [1]
  CC50: > 100 µM
RXF 393
  GI50: 1.66 µM
RXF 393; [1]
  CC50: 59.2 µM
SN12C
  GI50: 4.45 µM
SN12C; [1]
  CC50: > 100 µM
TK-10
  GI50: 4.24 µM
TK-10; [1]
  CC50: 61.7 µM
MDA-MB-231
  GI50: 4 µM
MDA-MB-231; [1]
  CC50: > 100 µM
MDA-MB-468
  GI50: 0.42 µM
MDA-MB-468; [1]
  CC50: 63.8 µM
